A short description of data set [1]: Cytotoxicity against mouse RAW264.7 cells assessed as cell survival at 25 uM. The class given is cell-based. Conditions: read-out: Survival.
For the next data set, the system named is RAW264.7. Briefly: Antiinflammatory activity against mouse RAW264.7 cells assessed as inhibition of LPS-induced NO production pretreated for 30 mins followed by LPS stimulation measured after 24 hrs by Griess reagent based assay. The data set is classed as functional, cell-based. The procedure, abridged: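 Supernatant mixed 1:1 with Griess reagent for 10 min, absorbance read at 540 nm. DMSO final ≤0.1%. Aminoguanidine hydrochloride served as positive control. Run in triplicate; IC50 given as mean ± SD (n = 3).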
Background: The Griess reaction detects nitrite, a stable product of nitric oxide.

pIC50: −log10 of the molar value. Where a name gives a salt, the structure may show the parent alone. Some results are limits rather than exact numbers.

`CC1=C(C)C2=CC(=O)c3c(O)c4c(c(O)c3[C@@]2(C)CC1)O[C@@H](C)C4`: the viability at 25 µM in data set [1] was below 15%.
One may read the pIC50 as the IC50 on a negative log10 scale, so that one unit is a factor of ten. Take `C=C1C2=CC(=O)c3c(O)c4c(c(O)c3[C@@]2(C)CC[C@@]1(C)O)OC(C)C4` (some centres undefined): the pIC50 in the data set on RAW264.7 is below 4.30.
Same read-out and setting: the value for `CC1(C)CCC[C@@]2(C)C1=C(O)C(=O)c1c(O)c3c(c(O)c12)O[C@@H](CO)C3` [VILLOSIN C] was 4.81; that for `COC(=O)C1=C(C)C2=CC(=O)c3c(O)c4c(c(O)c3[C@@]2(C)CC1)O[C@@H](C)C4` was below 4.30; that for `CC(O)Cc1cc2c(c(O)c1O)[C@@]1(C)CCCC(C)(C)[C@@H]1CC2=O` (some centres undefined) was below 4.30.
The same measure, in the same setting: the value for `CC1=C(C)C2=CC(=O)c3c(O)c4c(c(O)c3[C@@]2(C)CC1)O[C@@H](C)[C@@H]4O` was below 4.30.
For `C[C@@H](CO)c1cc2c(c(O)c1O)[C@@]1(C)CCCC(C)(C)[C@@H]1CC2=O`, the pIC50 with RAW264.7 is below 4.30.
Take `CC(C)c1cc2c(c(O)c1O)[C@@]1(C)CCCC(C)(C)[C@@H]1[C@@H](O)C2=O` [6-ALPHA-HYDROXYDEMETHYL-CRYPTOJAPONOL]: the pIC50 in the data set on RAW264.7 is 5.03.
The same measure, in the same setting: with `Cc1cc2c(O)c3c(c(O)c2o1)[C@@]1(C)CCC(=O)C(C)(C)[C@@H]1CC3=O` the figure was 5.22; with `COC1=C2C(C)(C)C(=O)CC[C@]2(C)c2c(c(O)c3cc(C)oc3c2O)C1=O`, 4.51; with `COC1=C2C(C)(C)CCC[C@]2(C)c2c(O)c3c(c(O)c2C1=O)C[C@H](C)O3`, below 4.30.
The same measure, in the same setting: the value for `CC(CO)c1cc2c(c(O)c1O[C@@H]1O[C@H](CO)[C@@H](O)[C@H](O)[C@H]1O)[C@@]1(C)CC[C@H](O)C(C)(C)[C@@H]1CC2` (some centres undefined) was below 4.30; that for `N=C(N)NN` [PIMAGEDINE HYDROCHLORIDE] was 4.58; that for `CC1=C(C)C2=CC(=O)c3c(O)c4c(c(O)c3[C@@]2(C)CC1=O)O[C@@H](C)[C@@H]4O` was 4.41.
Turning to `C[C@H]1Cc2c(O)c3c(c(O)c2O1)[C@@]1(C)CCC(=O)C(C)(C)[C@@H]1CC3=O`, the pIC50 with RAW264.7 is below 4.30.
Same read-out and setting: the value for `CC1=C(CO)C2=CC(=O)c3c(c(O)c4oc(C)cc4c3O)[C@@]2(C)CC1=O` was below 4.30.
Still for that read-out and setting: the value for `Cc1cc2c(O)c3c(c(O)c2o1)[C@@]1(C)CCC(=O)C(C)(C)C1=C(O)C3=O` was below 4.30.
On to `CC1=C(C=O)CC[C@@]2(C)C1=CC(=O)c1c(O)c3c(c(O)c12)O[C@@H](C)C3`, for which the viability at 25 µM in data set [1] was below 15%.
As to `C[C@H]1Cc2c(O)c3c(c(O)c2O1)[C@@]1(C)CCC2=C(COC2=O)C1=CC3=O`, the pIC50 with RAW264.7 was 4.54.
For the compound `CC1=C(CO)CC[C@@]2(C)C1=CC(=O)c1c(O)c3c(c(O)c12)O[C@@H](C)C3`, the viability at 25 µM in data set [1] was below 15%.
Still for that read-out and setting: with `CC1=C(C)[C@H](O)C[C@@]2(C)C1=CC(=O)c1c2c(O)c2oc(C)cc2c1O` the figure was below 15%.
Consider `CC1=C(C)C2=CC(=O)[C@@]34O[C@@]3(C(=O)c3oc(C)cc3C4=O)[C@@]2(C)CC1`, for which, in the data set with RAW264.7, the pIC50 is 4.97.
Regarding `CC1=C(C)C2=CC(=O)c3c(c(O)c4oc(C)cc4c3O)[C@@]2(C)CC1`, the viability at 25 µM in data set [1] was below 15%.
As for `CC1=C(C)[C@@H](O)C[C@@]2(C)C1=CC(=O)c1c(O)c3c(c(O)c12)O[C@@H](C)C3`, the pIC50 with RAW264.7 was 5.19.
Regarding `C=C1C(C)=CC[C@]2(C)c3c(cc(CC(C)O)c(O[C@@H]4O[C@H](CO)[C@@H](O)[C@H](O)[C@H]4O)c3O)C(=O)C[C@@H]12` (some centres undefined), the negative-log IC50 (pIC50) in the data set with RAW264.7 was below 4.30.
For the compound `CC1=C(C)[C@@H](O)C[C@@]2(C)C1=CC(=O)c1c2c(O)c2oc(C)cc2c1O`, the negative logarithm of the IC50 (pIC50) with RAW264.7 is below 4.30.
Still for that read-out and setting: the value for `CC1=C(C)C2=CC(=O)C3=C(C(=O)[C@]4(Oc5c([C@H](C)CO)cc6c(c5O4)[C@]4(C)CCCC(C)(C)[C@H]4CC6=O)[C@@]4(O)C[C@H](C)O[C@]34O)[C@]2(C)CC1` was 5.25.
`C[C@H]1Cc2c(O)c3c(c(O)c2O1)[C@@]1(C)CC[C@H](O)C(C)(C)[C@@H]1CC3=O`: in data set [1], the viability at 25 µM is below 15%.
With `CC(C)c1cc2c(c(O)c1O[C@@H]1O[C@H](CO)[C@@H](O)[C@H](O)[C@H]1O)[C@@]1(C)CC[C@H](O[C@@H]3O[C@H](CO)[C@@H](O)[C@H](O)[C@H]3O)C(C)(C)[C@@H]1CC2`, the pIC50 in the data set on RAW264.7 is below 4.30.
`CC1=C(C)C2=CC(=O)C3=C(C(=O)c4oc(C)cc4C3=O)[C@@]2(C)CC1`: the viability at 25 µM in data set [1] was below 15%.
Take `CC(C)c1cc2c(c(O)c1O)[C@@]1(C)CCCC(C)(C)[C@@H]1CC2=O` [DEMETHYLCRYPTOJAPONOL]: in the data set with RAW264.7, the pIC50 was 4.81.
Take `CC1(C)CCC[C@@]2(C)C1=CC(=O)c1c(O)c3c(c(O)c12)O[C@@H](CO)C3`: the viability at 25 µM in data set [1] is below 15%.
On to `C[C@H]1Cc2c(O)c3c(c(O)c2O1)[C@@]1(C)CC[C@]2(C)O[C@]2(C)C1=CC3=O`, for which the pIC50 in the data set on RAW264.7 is below 4.30.
On the same count and under the same terms, the value for `COC1=C2C(C)(C)CCC[C@]2(C)c2c(O)c3c(c(O)c2C1=O)C[C@H](CO)O3` was 4.45; that for `C[C@@]12C[C@@H]1CC[C@]1(C)c3c(O)c4c(c(O)c3C(=O)C[C@@H]21)C[C@H](CO)O4` was below 4.30.
Consider `CC1=C(C)[C@H](O)C[C@@]2(C)C1=CC(=O)c1c(O)c3c(c(O)c12)O[C@@H](C)C3`, for which the viability at 25 µM in data set [1] was below 15%.
Turning to `COC1=C2C(C)(C)CCC[C@]2(C)c2c(c(O)c3cc(CO)oc3c2O)C1=O`, the pIC50 in the data set with RAW264.7 is 4.79.
The same measure, in the same setting: with `CC1=C(C)C2=CC(=O)c3c(c(O)c4oc(C)cc4c3O)[C@@]2(C)CC1=O` the figure was below 4.30; with `CC1=C(C)C2=CC(=O)c3c(O)c4c(c(O)c3[C@@]2(C)CC1=O)O[C@@H](C)C4`, 4.50; with `COC1=C2C(C)(C)C(=O)CC[C@]2(C)c2c(O)c3c(c(O)c2C1=O)C[C@H](C)O3`, below 4.30.
Take `CC1(C)CCC[C@]2(C)c3c(O)c4c(c(O)c3C(=O)C[C@@H]12)C[C@H](CO)O4`: the pIC50 in the data set on RAW264.7 is below 4.30.
On the same count and under the same terms, the value for `C[C@H]1Cc2c(O)c3c(c(O)c2O1)[C@@]1(C)CCC(=O)C(C)(C)C1=C(O)C3=O` [TEUVINCENONE A] was below 4.30; that for `CC(C)c1cc2c(c(O)c1O[C@@H]1O[C@H](CO)[C@@H](O)[C@H](O)[C@H]1O)[C@@]1(C)CCC[C@](C)(C(=O)O[C@@H]3O[C@H](CO)[C@@H](O)[C@H](O)[C@H]3O)[C@@H]1CC2` was below 4.30.
In the case of `CC1=C(CO)C(=O)C[C@@]2(C)C1=CC(=O)c1c(O)c3c(c(O)c12)O[C@@H](C)C3`, in data set [1], the viability at 25 µM was below 15%.

For the origin of these results see ChEMBL document CHEMBL4145623, “Abietane Diterpenoids from the Roots of Clerodendrum trichotomum and Their Nitric Oxide Inhibitory Activities” (J Nat Prod, 2018).
